The text below walks through data of ChEMBL document CHEMBL1140012, “Rapid hit to lead evaluation of pyrazolo[3,4-d]pyrimidin-4-one as selective and orally bioavailable mGluR1 antagonists” (Bioorg Med Chem Lett, 2007).

For series [1], the target named is Metabotropic glutamate receptor 1 (Homo sapiens, UniProt Q13255). Nature of the series: Antagonist activity at human mGluR1 receptor expressed in […] cells assessed as inhibition of glutamate-induced calcium flux by FLIPR assay. In kind it is functional, cell-based. The method in brief: (§1)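 1321N1 cells transfected with human mGluR1 or human mGluR5 and co-expressing rat GLAST were used in a FLIPR calcium influx assay. Calcium flux was induced by 10 μM glutamate. IC50 is the concentration blocking 50% of that flux, given as the mean ± SEM of at least three determinations.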
In general terms: Calcium assays in cells follow changes in intracellular calcium, usually with a dye or a luminescent sensor.

The target of series [2] is Metabotropic glutamate receptor 5 (Homo sapiens, UniProt P41594). Nature of the series: Antagonist activity at human mGluR5 receptor expressed in […] cells assessed as inhibition of glutamate-induced calcium flux by FLIPR assay. In kind it is functional, cell-based. The method in brief:
as §1

The nature of series [3]: Metabolic stability assessed as intrinsic clearance in rat liver microsomes. It counts as ADME, Microsome. The method in brief:
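Intrinsic clearance was measured in rat liver microsomes and reported as scaled intrinsic clearance.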
(Microsomes from liver hold many membrane-bound enzymes, among them those of drug oxidation.)

Series [4] is described as follows: Aqueous solubility of the compound. The note with it: buffer. In kind it is physicochemical.
A short description of series [5]: Permeability of the compound. It counts as ADME. The note with it: not told; read-out: permeability. The method, boiled down:
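Passive membrane permeability was measured and reported in ×10^-6 cm/s.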

The nature of series [6]: Bioavailability in Sprague-Dawley rat at 1 mg/kg, ip. In kind it is ADME, organism-based. To be noted: in vivo.
Series [7] can be described thus: AUC in Sprague-Dawley rat at 1 mg/kg, po. In kind it is ADME, organism-based. Set-up: dose 1 mg/kg, route oral. The note with it: plasma.
The nature of series [8]: Half life in Sprague-Dawley rat at 1 mg/kg, iv. It counts as ADME, organism-based. Also on record: dose 1 mg/kg, route intravenous. The note with it: in vivo.
Series [9] in a line: Cmax in Sprague-Dawley rat at 1 mg/kg, po. It counts as ADME, organism-based. Also on record: dose 1 mg/kg, route oral. To be noted: in vivo.
Series [10] has as its system Rattus norvegicus. The series can be described thus: (§2) Tmax in Sprague-Dawley rat at 1 mg/kg, ip. To be noted: in vivo. In kind it is ADME, organism-based. Set-up: dose 1 mg/kg, route intraperitoneal.
Series [11] has as its system Rattus norvegicus. The series can be described thus: Clearance in Sprague-Dawley rat at 1 mg/kg, iv. Set-up: dose 1 mg/kg, route intravenous. To be noted: in vivo. It counts as ADME, organism-based.
Series [12] in a line: Volume of distribution at terminal phase in Sprague-Dawley rat at 1 mg/kg, iv. It counts as ADME, organism-based. Also on record: dose 1 mg/kg, route intravenous. The note with it: in vivo, read-out: Vbeta.
For series [13], the system named is Rattus norvegicus. Nature of the series: (§3) AUC in Sprague-Dawley rat at 1 mg/kg, ip. It counts as ADME, organism-based, Plasma. Set-up: dose 1 mg/kg, route intraperitoneal. To be noted: in vivo.
The subject of series [14] is Rattus norvegicus. The series can be described thus: (§4) Cmax in Sprague-Dawley rat at 1 mg/kg, ip. The note with it: in vivo. It counts as ADME, organism-based. Also on record: dose 1 mg/kg, route intraperitoneal.
Series [15] is described as follows: Oral bioavailability in Sprague-Dawley rat at 1 mg/kg. In kind it is ADME, organism-based. To be noted: in vivo.
Series [16] can be described thus: Tmax in Sprague-Dawley rat at 1 mg/kg, po. In kind it is ADME, organism-based. Set-up: dose 1 mg/kg, route oral. The note with it: in vivo.
Series [17] deals with Rattus norvegicus. Nature of the series: (§5) Half life in Sprague-Dawley rat at 1 mg/kg, ip. In kind it is ADME, organism-based. Set-up: dose 1 mg/kg, route intraperitoneal. The note with it: in vivo.
Series [18] can be described thus: Half life in Sprague-Dawley rat at 1 mg/kg, po. In kind it is ADME, organism-based. Also on record: dose 1 mg/kg, route oral. The note with it: in vivo.
A short description of series [19]: AUC in Sprague-Dawley rat at 1 mg/kg, iv. In kind it is ADME, organism-based. Also on record: dose 1 mg/kg, route intravenous. To be noted: plasma.
The nature of series [20]: as §2. It counts as ADME, organism-based. Set-up: dose 1 mg/kg, route intraperitoneal. To be noted: Sprague-Dawley, in vivo.
The nature of series [21]: as §3. The note with it: Sprague-Dawley, plasma. It counts as ADME, organism-based, Plasma. Set-up: dose 1 mg/kg, route intraperitoneal.
Series [22] in a line: as §4. It counts as ADME, organism-based. Also on record: dose 1 mg/kg, route intraperitoneal. To be noted: Sprague-Dawley, in vivo.
Series [23] can be described thus: as §5. To be noted: Sprague-Dawley, in vivo. Also on record: dose 1 mg/kg, route intraperitoneal. In kind it is ADME, organism-based.

pIC50: −log10 of the molar value. In brackets after ≈: the same amount, converted by molar mass. Bounds are passed on as bounds.

Metabotropic glutamate receptor 1, sequence (Q13255 whole entry): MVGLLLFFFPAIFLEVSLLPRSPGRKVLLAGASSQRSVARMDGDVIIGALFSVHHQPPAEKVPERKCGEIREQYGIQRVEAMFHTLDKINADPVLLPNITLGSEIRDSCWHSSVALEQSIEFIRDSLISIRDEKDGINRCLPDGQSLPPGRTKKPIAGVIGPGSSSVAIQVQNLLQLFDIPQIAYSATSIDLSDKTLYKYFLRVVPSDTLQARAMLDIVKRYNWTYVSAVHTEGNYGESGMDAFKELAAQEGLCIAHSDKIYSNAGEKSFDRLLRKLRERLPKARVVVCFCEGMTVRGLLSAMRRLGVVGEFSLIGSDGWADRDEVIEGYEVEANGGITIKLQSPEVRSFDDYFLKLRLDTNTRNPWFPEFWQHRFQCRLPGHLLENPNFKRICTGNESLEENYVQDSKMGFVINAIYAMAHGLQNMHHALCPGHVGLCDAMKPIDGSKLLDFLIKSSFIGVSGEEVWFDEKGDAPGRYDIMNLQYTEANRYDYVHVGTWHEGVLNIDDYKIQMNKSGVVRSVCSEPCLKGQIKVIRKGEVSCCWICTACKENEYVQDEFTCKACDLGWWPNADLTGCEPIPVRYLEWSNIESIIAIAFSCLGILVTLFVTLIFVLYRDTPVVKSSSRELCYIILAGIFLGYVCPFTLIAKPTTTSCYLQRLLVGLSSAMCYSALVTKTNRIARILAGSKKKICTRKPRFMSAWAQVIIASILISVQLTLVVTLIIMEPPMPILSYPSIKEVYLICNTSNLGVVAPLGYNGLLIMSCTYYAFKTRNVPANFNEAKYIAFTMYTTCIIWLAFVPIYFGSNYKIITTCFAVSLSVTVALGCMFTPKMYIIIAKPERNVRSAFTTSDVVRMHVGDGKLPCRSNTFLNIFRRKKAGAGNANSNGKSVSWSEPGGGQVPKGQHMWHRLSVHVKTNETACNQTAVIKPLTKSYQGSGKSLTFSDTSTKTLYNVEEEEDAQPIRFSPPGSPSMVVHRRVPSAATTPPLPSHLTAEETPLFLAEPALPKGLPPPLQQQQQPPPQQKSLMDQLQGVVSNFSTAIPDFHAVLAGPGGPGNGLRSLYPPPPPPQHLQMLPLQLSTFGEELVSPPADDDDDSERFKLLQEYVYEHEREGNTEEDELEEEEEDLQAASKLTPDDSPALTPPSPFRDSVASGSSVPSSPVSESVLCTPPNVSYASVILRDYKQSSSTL
Metabotropic glutamate receptor 5, sequence (P41594 whole entry): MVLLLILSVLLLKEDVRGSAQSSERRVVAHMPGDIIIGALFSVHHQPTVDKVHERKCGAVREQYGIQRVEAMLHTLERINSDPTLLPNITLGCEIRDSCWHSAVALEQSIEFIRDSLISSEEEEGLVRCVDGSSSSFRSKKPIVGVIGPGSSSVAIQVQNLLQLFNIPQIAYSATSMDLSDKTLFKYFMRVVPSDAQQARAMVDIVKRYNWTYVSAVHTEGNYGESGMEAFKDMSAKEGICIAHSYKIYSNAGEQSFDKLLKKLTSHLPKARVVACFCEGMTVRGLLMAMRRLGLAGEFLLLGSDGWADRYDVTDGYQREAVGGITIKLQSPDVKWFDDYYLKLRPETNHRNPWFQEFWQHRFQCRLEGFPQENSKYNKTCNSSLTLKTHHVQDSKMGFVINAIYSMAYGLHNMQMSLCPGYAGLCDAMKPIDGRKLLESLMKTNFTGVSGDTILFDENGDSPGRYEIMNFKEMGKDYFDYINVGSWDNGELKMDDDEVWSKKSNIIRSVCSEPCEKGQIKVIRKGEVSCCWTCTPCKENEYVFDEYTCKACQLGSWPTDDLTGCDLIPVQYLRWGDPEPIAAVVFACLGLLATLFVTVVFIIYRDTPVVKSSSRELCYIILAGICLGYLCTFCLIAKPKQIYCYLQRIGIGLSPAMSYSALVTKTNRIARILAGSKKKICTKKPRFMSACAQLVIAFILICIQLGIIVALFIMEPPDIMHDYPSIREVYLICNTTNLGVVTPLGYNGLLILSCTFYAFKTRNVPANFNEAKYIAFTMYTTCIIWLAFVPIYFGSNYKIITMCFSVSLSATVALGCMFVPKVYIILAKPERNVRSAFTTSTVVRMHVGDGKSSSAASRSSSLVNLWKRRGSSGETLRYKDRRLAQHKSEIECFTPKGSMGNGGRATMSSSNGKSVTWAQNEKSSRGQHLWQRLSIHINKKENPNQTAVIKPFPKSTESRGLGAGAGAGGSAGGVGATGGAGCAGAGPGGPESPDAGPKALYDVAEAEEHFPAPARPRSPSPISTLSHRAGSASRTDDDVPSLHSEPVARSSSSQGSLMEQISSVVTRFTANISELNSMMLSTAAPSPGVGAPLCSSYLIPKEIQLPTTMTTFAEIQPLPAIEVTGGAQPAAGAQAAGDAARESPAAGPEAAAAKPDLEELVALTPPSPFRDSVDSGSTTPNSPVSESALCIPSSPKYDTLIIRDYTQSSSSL

On to `Cc1nc2c(cnn2CC2CCCCC2)c(=O)n1-c1ccc(Cl)cc1`, for which the negative logarithm of the IC50 (pIC50) in series [1] and in series [2] was less than 4.00 in each case.
Regarding `Cc1nc2c(cnn2-c2ccccc2)c(=O)n1-c1ccc(S(N)(=O)=O)cc1`, the pIC50 in [1] and in series [2] was less than 4.00 throughout.
For the compound `Cc1nc2c(cnn2-c2ccccc2)c(=O)n1-c1ccc(Cl)cc1`, the pIC50 – broadly, −log10 of the IC50, conventionally taken in molar units – in [1] is 6.62; in series [2], 5.02. Moreover, in series [3], the CLint scaled – broadly, a measure of how fast metabolising enzymes remove a compound, apart from limits set by blood flow – was 117 mL/min/kg. Moreover, in series [4], the solubility (commonly the dissolved amount per volume that the medium holds) was 18 µM (≈ 6.06 µg/mL). Moreover, in series [5], the Papp came to 29.6 ×10⁻⁶ cm/s.
Turning to `Cc1nc2c(cnn2-c2ccc(S(N)(=O)=O)cc2)c(=O)n1-c1ccc(Cl)cc1`, the pIC50 in series [1] was 5.85; in series [2], less than 4.00.
In the case of `Cc1nc2c(cnn2-c2ccccc2)c(=O)n1-c1ccc(OC(F)(F)F)cc1`, the pIC50 in series [1] and in [2] was less than 4.00 in each case.
Consider `Cc1nc2c(cnn2-c2ccccc2)c(=O)n1N1CCCCCC1`, for which the pIC50 in series [1] was 6.62; in series [2] it was 5.44.
For `Cc1nc2c(cnn2-c2ccccn2)c(=O)n1-c1ccc(Cl)cc1`, in that order: less than 4.00 and less than 4.00.
Turning to `Cc1nc2c(cnn2-c2ccccc2)c(=O)n1-c1cccc(Cl)c1`, in series [1], the pIC50 is less than 4.00.
Turning to `Cc1nc2c(cnn2-c2ccc(Cl)cc2)c(=O)n1-c1ccc(Cl)cc1`, the pIC50 is 5.96 in series [1] and less than 4.00 in series [2].
As for `Cc1nc2c(cnn2-c2cccnc2)c(=O)n1-c1ccc(Cl)cc1`, the pIC50 is 6.64 in series [1] and less than 4.00 in series [2]. Besides, the CLint scaled in series [3] was 66.7 mL/min/kg. This compound had a solubility in series [4] of 73 µM (≈ 24.7 µg/mL). Also, in series [5], the Papp turned out to be 21.4 ×10⁻⁶ cm/s.
On to `Cc1cccc(-n2ncc3c(=O)n(-c4ccc(Cl)cc4)c(C)nc32)c1`, for which the pIC50 in series [1] was 6.74; in series [2], less than 4.00. Moreover, the CLint scaled in series [3] was 400 mL/min/kg. The compound further came in with a solubility in [4] of 30 µM (≈ 10.5 µg/mL). For the same compound, the Papp in series [5] came to 13.4 ×10⁻⁶ cm/s.
For the compound `Cc1nc2c(cnn2-c2ccccc2)c(=O)n1C1CCCCCC1`, the pIC50 in [1] is 6.12.
Consider `Cc1nc2c(cnn2-c2ccccc2)c(=O)n1-c1ccc(Br)cc1`, for which the pIC50 in series [1] is 7.11; in series [2] it was less than 4.00. Also, the bioavailability (commonly the share of a dose that reaches the circulation, judged against a reference dose that is usually intravenous) was 30% in series [6] and 8% in series [15]. Besides, the AUC (usually concentration integrated over time) in series [7] was found to be 100 ng·h/mL; in the series with Rattus norvegicus [13] it was 389 ng·h/mL; in [19], 1280 ng·h/mL. The half-life (in general, how long it takes for the measured level to halve) is 2.5 h in series [8] and 1.3 h in series [18]. Besides, the Cmax (usually the highest concentration seen after dosing) in series [9] is 30 ng/mL; in the series with Rattus norvegicus [14], 170 ng/mL. Further, the Tmax (usually the time at which the peak concentration occurs) amounted to 0.25 h with Rattus norvegicus [10] and 1.3 h in [16]. Moreover, the clearance (in general, the volume of plasma or blood freed of the substance per unit of time) in the series with Rattus norvegicus [11] amounted to 13.3 mL/min/kg. Moreover, in series [12], the Vd is 3.1 L/kg. Besides, in [3], the CLint scaled is 115 mL/min/kg. In series [4], this compound gave a solubility of 14 µM (≈ 5.34 µg/mL). Besides, the Papp in series [5] stood at 19.4 ×10⁻⁶ cm/s. The compound further returned a t1/2 in the series on Rattus norvegicus [17] of 0.25 h.
With `Cc1nc2c(cnn2-c2cnccn2)c(=O)n1-c1ccc(Cl)cc1`, the pIC50 in [1] and in series [2] was less than 4.00 throughout.
Turning to `Cc1nc2c(cnn2-c2cncnc2)c(=O)n1-c1ccc(Cl)cc1`, the negative logarithm of the IC50 (pIC50) was 5.01 in [1] and less than 4.00 in series [2].
For `Cc1ccccc1-n1ncc2c(=O)n(-c3ccc(Cl)cc3)c(C)nc21`, in that order: 6.46 and 5.02.
With `Cc1nc2c(cnn2C2CCCCCC2)c(=O)n1-c1ccc(Cl)cc1`, the pIC50 is 6.28 in series [1] and less than 4.00 in [2].
For the compound `Cc1nc2c(cnn2-c2ccccc2)c(=O)n1N1CCCCC1`, the pIC50 in series [1] was 7.04; in series [2] it was 5.55. Further, the CLint scaled in series [3] is 1800 mL/min/kg. In series [4], this compound gave a solubility of 19 µM (≈ 5.88 µg/mL). Also, in series [5], the Papp came to 5.49 ×10⁻⁶ cm/s.
For `Cc1nc2c(cnn2-c2cccc(S(N)(=O)=O)c2)c(=O)n1-c1ccc(Cl)cc1`, the pIC50 is 6.90 in series [1] and less than 4.00 in series [2]. In addition, the AUC was found to be 6240 ng·h/mL in series [7], 7790 ng·h/mL in [21] and 6150 ng·h/mL in [19]. Besides, the half-life in series [8] is 1.5 h; in series [23], 1.7 h; in [18] it was 1.2 h. Further, the Cmax in series [9] is 2100 ng/mL; in series [22], 1540 ng/mL. Also, the Tmax was 1.7 h in series [20] and 1.2 h in series [16]. This compound yielded a clearance in the series with Rattus norvegicus [11] of 3.33 mL/min/kg. The Vd in series [12] worked out at 0.4 L/kg. The CLint scaled in series [3] was less than 41.7 mL/min/kg. The solubility in series [4] worked out at 42 µM (≈ 17.5 µg/mL). The Papp in [5] came to 17.6 ×10⁻⁶ cm/s.
For `Cc1nc2c(cnn2-c2ccccc2)c(=O)n1-c1ccc(O)cc1`, the figures for the pIC50 in [1] and in series [2] were 5.62 and less than 4.00, respectively.
In the case of `Cc1nc2c(cnn2-c2ccccc2)c(=O)n1-c1ccc(Cl)c(F)c1`, the values for the negative-log IC50 (pIC50) in series [1] and in series [2] were 6.10 and less than 4.00, respectively. The CLint scaled in series [3] is 183 mL/min/kg. For the same compound, in series [4], the concentration in solution (solubility) came to 18 µM (≈ 6.39 µg/mL).
In the case of `Cc1nc2c(cnn2-c2cccc(Cl)c2)c(=O)n1-c1ccc(Cl)cc1`, the pIC50 in series [1] was 6.66; in series [2], less than 4.00. Also, in series [3], the CLint scaled is 183 mL/min/kg. In [4], this compound registered a solubility of 11 µM (≈ 4.08 µg/mL). Moreover, the Papp in [5] came to 5.6 ×10⁻⁶ cm/s.
